Sampled rows, rich in hits. Any-hit rate of the full collection: about 2.3%.
Mcl1-Bid inh = disrupts binding of human Mcl-1 to Bid peptide; inhibition, % at 21.7 µM; TR-FRET Mcl-1/Bid-Dy647 peptide binding, 1536-well; Q07820; 220,000 compounds, 0.97% hits;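 active = compounds that cut the binding signal by more than half at the single screening dose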;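 note: His-tagged Mcl-1 with europium anti-His antibody binding Bid BH3 peptide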
T cell HTS = T cell immune modulators affecting CD8 T cell-vesicle binding. 330,000 compounds, 0.068% hits. AID 2052. response (vesicle binding), % at 7 µM. 2C CD8+ T cell-vesicle binding, flow cytometry; stronger effect = lower value;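 active = response, share of CD8 T cells binding vesicles, and their 90th percentile fluorescence all below set limits, cut at about 80% in these data, passing the limit was not always enough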;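 note: values below 100% mean blocked vesicle binding to the CD8+ T cells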
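System: murine 2C transgenic CD8+ T lymphocytes; also added: QL9-loaded Drosophila micro-vesicles; times: binding 1.5 h at 37 °C; measured by: flow cytometry, PE anti-B7-1 (FL2) versus Alexa647 anti-CD8 (FL8), PFA-fixed; control set: Peptide-free naked vesicles (low) and QL9 vesicles with 0.7% DMSO vehicle (high)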
MCL1 BIM primary = disrupts human MCL1 binding to BIM-BH3 peptide. Q07820. GST-MCL1 / FITC-Bim-BH3 fluorescence polarization. inhibition, % at 10.9 µM. 320,000 compounds, 0.68% hits. AID 2057;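 active = inhibition above the mean inhibition of all tested compounds plus 3 SD, set per campaign, cut at about 40% in these data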;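 note: higher means more loss of mP so more displacement of Bim peptide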
DSG3 Ab inh = human desmoglein-3 autoantibody binding inhibition. P32926. DSG3-coupled beads, scFv-anti-DSG3-GFP binding, flow cytometry; stronger effect = lower value. binding (percent of control), % at 10 µM. 310,000 compounds, 0.48% hits. AID 588358;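 active = binding more than 3 SD below its plate's average and above zero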;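 note: hits lower antibody fragment binding to DSG3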
Target sequence (P32926 whole entry, looked up, the tested form may be a part): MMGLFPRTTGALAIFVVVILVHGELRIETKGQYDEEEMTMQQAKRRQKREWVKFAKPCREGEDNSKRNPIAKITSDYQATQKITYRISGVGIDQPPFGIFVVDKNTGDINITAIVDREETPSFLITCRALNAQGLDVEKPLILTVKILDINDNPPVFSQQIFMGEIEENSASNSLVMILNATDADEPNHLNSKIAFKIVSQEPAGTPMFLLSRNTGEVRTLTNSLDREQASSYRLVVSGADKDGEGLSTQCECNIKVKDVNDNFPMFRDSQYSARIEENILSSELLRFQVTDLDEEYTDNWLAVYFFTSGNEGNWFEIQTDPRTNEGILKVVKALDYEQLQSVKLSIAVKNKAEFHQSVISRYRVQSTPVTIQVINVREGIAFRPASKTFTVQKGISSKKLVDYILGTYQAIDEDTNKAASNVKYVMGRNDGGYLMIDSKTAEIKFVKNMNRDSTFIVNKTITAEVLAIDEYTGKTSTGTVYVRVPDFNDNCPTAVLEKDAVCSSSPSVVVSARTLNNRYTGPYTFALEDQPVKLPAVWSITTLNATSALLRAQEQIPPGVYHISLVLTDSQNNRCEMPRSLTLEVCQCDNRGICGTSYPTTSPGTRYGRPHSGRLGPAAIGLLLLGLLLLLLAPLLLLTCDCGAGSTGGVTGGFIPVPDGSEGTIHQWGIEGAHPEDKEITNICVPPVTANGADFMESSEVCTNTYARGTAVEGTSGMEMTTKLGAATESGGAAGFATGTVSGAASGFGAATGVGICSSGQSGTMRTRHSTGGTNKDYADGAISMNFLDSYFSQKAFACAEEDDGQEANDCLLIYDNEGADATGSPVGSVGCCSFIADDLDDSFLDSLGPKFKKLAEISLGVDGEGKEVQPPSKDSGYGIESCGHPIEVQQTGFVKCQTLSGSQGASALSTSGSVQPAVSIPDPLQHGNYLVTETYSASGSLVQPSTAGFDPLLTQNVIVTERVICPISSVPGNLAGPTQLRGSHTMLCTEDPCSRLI
Mcl1-Noxa inh = disrupts binding of human Mcl-1 to Noxa peptide | Q07820 | TR-FRET Mcl-1/Noxa peptide binding, 2 h | inhibition, % at 21.7 µM | 220,000 compounds, 1.5% hits | AID 1022;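 active = compounds that cut the protein-peptide binding signal by more than 50% relative to plate controls in a single-dose test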;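 note: His-tagged Mcl-1 with rhodamine Noxa BH3 peptide and terbium anti-His antibody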
Mcl-1 Bim block = human Bim-Mcl-1 interaction inhibition | 190,000 compounds, 0.1% hits | inhibition, % at 10 µM | AID 1009 | Bead-based flow cytometry, Bim peptide-Mcl-1 binding; in the data active = inhibition above about 40%
Of the large screens only hits and unclear results are named; the others gave an inactive call.

NS(=O)(=O)c1ccc(N/C=C/C(=O)c2ccc(Br)cc2)cc1	DSG3 Ab inh 93
COc1ccc(NC(=O)c2cccc(N3C(=O)C4C5C=CC(C6CC56)C4C3=O)c2)cc1 (centres undefined)	none (no result: Mcl1-Bid inh, Mcl1-Noxa inh, Mcl-1 Bim block)
O=C(O)c1ccc(N/N=C/c2ccc(OC(=O)c3cccc(Cl)c3)cc2)cc1	Mcl1-Noxa inh 91.6 (no result: Mcl-1 Bim block)
C=CC[C@@H](Cc1ccc(F)cc1)C(=O)OC[C@@H]1CCCN1C(=O)[C@@H](CC=C)CC(=O)N[C@H](CO)Cc1ccccc1	none (no result: Mcl1-Bid inh, MCL1 BIM primary, Mcl1-Noxa inh, Mcl-1 Bim block)
CC1(C)Cc2c(c(-c3ccco3)nc3sc4c(NCCN5CCOCC5)ncnc4c23)CO1	Mcl1-Noxa inh 63.1
O=C(NCCCN1CCOCC1)/C(=C/c1ccco1)NC(=O)c1ccccc1	none (no result: Mcl1-Bid inh, Mcl1-Noxa inh, Mcl-1 Bim block)
CC(=O)c1ccc(C(=O)N2CCCC(N3CCN(c4ccc(F)cc4)CC3)C2)s1 (centres undefined)	none (no result: Mcl1-Bid inh, Mcl1-Noxa inh, Mcl-1 Bim block)
COc1ccc(CN(CCCn2cnc3c(OC)ncnc32)CCCn2cnc3c(OC)ncnc32)cc1	none (no result: Mcl1-Bid inh, T cell HTS, MCL1 BIM primary, Mcl1-Noxa inh, Mcl-1 Bim block)
O=C(Cn1cnc2ccccc2c1=O)Nc1nc2ccccc2s1	DSG3 Ab inh 65
Cc1cccc(Cl)c1OCCCn1ccnc1	none (no result: Mcl1-Bid inh, Mcl1-Noxa inh, Mcl-1 Bim block)
CCC(=O)c1ccc(OCC(=O)OCC(=O)N2CCc3ccccc32)cc1	DSG3 Ab inh 63 (no result: Mcl1-Bid inh, Mcl1-Noxa inh, Mcl-1 Bim block)
Cc1nc(NC(=O)CC(C)C)sc1-c1csc(Nc2ccc(Cl)cc2)n1	Mcl-1 Bim block 64
O=C(NCc1ccc(/C=c2\sc3n(c2=O)CCN=3)o1)C(=O)Nc1ccccc1	Mcl1-Noxa inh 56 (no result: DSG3 Ab inh)
O=c1c2cccc3c2c(nn1CN1CCOCC1)-c1ccccc1-3	none
O=C(CCNC(=O)c1ccc(Br)cc1)Nc1ncccc1O	none (no result: Mcl1-Bid inh, Mcl1-Noxa inh, Mcl-1 Bim block)
COc1ccc(/C=N/NC(=O)c2ccc(-c3ccccc3)cc2)cc1O	none (no result: DSG3 Ab inh)
Cc1ccc(S(=O)(=O)NCCC(=O)N2CCN(c3ccccc3)CC2)cc1C	none (no result: Mcl1-Bid inh, MCL1 BIM primary, Mcl1-Noxa inh, Mcl-1 Bim block)
Cc1nc(NC(=O)c2ccco2)sc1-c1csc(Nc2ccc(Cl)cc2)n1	Mcl1-Noxa inh 62
Clc1ccc(-c2nc3cc(CN4CCCCC4)ccc3o2)cc1	DSG3 Ab inh 72 (no result: Mcl1-Bid inh, MCL1 BIM primary, Mcl1-Noxa inh, Mcl-1 Bim block)
Cc1ccc(NC(=O)CCC(=O)c2ccc(Cl)s2)nc1	none (no result: Mcl1-Bid inh, Mcl1-Noxa inh, Mcl-1 Bim block)
CCN1CCN(CC(=O)c2c[nH]c3ccc(C)cc23)CC1	Mcl-1 Bim block 59
O=[N+]([O-])c1cc(Cl)cc(/C=N\Nc2ccccn2)c1O	Mcl1-Bid inh 73.0
COc1cc(/C=N/Nc2ccc(C(=O)O)cc2)cc(OC)c1OC	none (no result: Mcl-1 Bim block)
CC(=O)c1ccc(N2CCN(C(=S)Nc3cccc(Cl)c3)CC2)cc1	DSG3 Ab inh 60
COc1ccc(-c2ccc(-c3noc(-c4ccccc4)n3)c(OC)n2)cc1	none (no result: T cell HTS)
COc1ccc(NC(=O)c2ccc(OC)c(S(=O)(=O)N3CCCCC3C)c2)cn1 (centres undefined)	MCL1 BIM primary 48 (no result: Mcl1-Bid inh, Mcl1-Noxa inh, Mcl-1 Bim block)
C[C@H](CO)N1C[C@H](C)[C@@H](CN(C)Cc2ccc(C(=O)O)cc2)Oc2ncc(Br)cc2C1=O	none (no result: Mcl1-Bid inh, T cell HTS, MCL1 BIM primary, Mcl1-Noxa inh, Mcl-1 Bim block)
NC(=O)COC(=O)c1c2c(nc3ccccc13)CCCC2	none (no result: DSG3 Ab inh)
CC(C)Oc1ccccc1OCCN(C)C	none
OCC[C@H]1C[C@@H](O)[C@H](O)[C@@]2(CCc3ccccc3O2)O1	none (no result: Mcl1-Bid inh, Mcl1-Noxa inh, Mcl-1 Bim block)
CSc1ccc(/C=N/Nc2cccc(C(=O)O)c2)cc1	Mcl1-Noxa inh 99.0 (no result: T cell HTS, MCL1 BIM primary)
CCC(C)n1cnc2c(c1=O)c1nc3ccccc3nc1n2-c1ccc2c(c1)OCCO2 (centres undefined)	DSG3 Ab inh 42
Oc1ccccc1C1Nc2cccc3cccc(c23)N1	Mcl1-Noxa inh 98
COc1ccc(/C=N/NC(=O)c2nc(-c3ccccc3)cc(-c3ccccc3)n2)cc1O	Mcl1-Noxa inh 68
Nc1nc(N(Cc2ccccc2)Cc2ccccc2)nc(C(F)(F)F)n1	none (no result: Mcl1-Bid inh, Mcl1-Noxa inh, Mcl-1 Bim block)
CNCc1ccccc1Sc1ccc(O)c(O)c1	DSG3 Ab inh 57
CCc1ccc(N2CC(C(=O)OCC(=O)Nc3ccc(C(C)=O)cc3)CC2=O)cc1 (centres undefined)	none (no result: Mcl1-Bid inh, Mcl1-Noxa inh, Mcl-1 Bim block)
COc1ccc(-c2ccc(/C=C3/C(=N)N4C=CSC4=NC3=O)o2)c([N+](=O)[O-])c1	Mcl1-Bid inh 75.4, Mcl1-Noxa inh 82.7
C/C(=N\NC(=O)c1cccc(N/N=C(\C)c2ccco2)c1)c1ccco1	Mcl1-Noxa inh 84 (no result: T cell HTS, MCL1 BIM primary)
Cc1nn(C(C)C(=O)N2CCCC2)c(=O)c2nn(-c3ccccc3)c(C)c12 (centres undefined)	none (no result: Mcl1-Bid inh, Mcl1-Noxa inh, Mcl-1 Bim block)

Screening data deposited in PubChem by several laboratories.
